Tested on: MS2 coat protein
Experiment: apparent Kd, MS2 coat protein; higher = weaker binding; RNA-MaP array; FMN 200 µM where present
Summary of the method: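 The titrant was SNAP-549-labelled MS2 coat protein, run from 0.7 or 1.5 nM in doubling steps to 3 µM. It was applied to designs transcribed by stalled E. coli RNA polymerase on Illumina sequencing-chip clusters, without ligand first and then with constant ligand, in 100 mM Tris-HCl pH 7.5, 80 mM KCl, 4 mM MgCl2, BSA, DTT, yeast tRNA and Tween-20. The apparent Kd is the median of filtered per-cluster binding-curve fits, with green signal normalised to red-channel RNA signal and control-cluster median Fmax.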

[1] = designed as: OFF switch for flavin mononucleotide, no ligand
[2] = ligand present: flavin mononucleotide, designed as: OFF switch for flavin mononucleotide
[3] = designed as: ON switch for flavin mononucleotide, no ligand
[4] = ligand present: flavin mononucleotide, designed as: ON switch for flavin mononucleotide

Row | Sequence | apparent Kd [1] [nM] | apparent Kd [2] [nM] | apparent Kd [3] [nM] | apparent Kd [4] [nM]
1 | UGUAUGGACAGAGGAUAUACGUGCUAGAGAUACUAGCUAAUAAUCCUUACAUGAGGAUCACCCAUGUAGAAGGCUGUCCAUACU | 20.5 | 45.6 | – | –
2 | UUUUAACAUGAGGAUCACCCAUGUCGUUCAAAUCAAGGAUAUCAGACGUGUACACACGCCUGAGAAGGUGAAGCUC | – | – | 51.1 | 132
3 | AGUGUCGGCACAGGAUAUGAGAUGCCGGCAGACAUGAGGAUCACCCAUGUAAGCGAACCAGGCAGUCAGAAGGGUGAUCGACGA | – | – | 119 | 26.9
4 | CCUGGUUGGUAAGGAUAUCCUACACUGUUCUGACCCGUGCAAGCUACAUGAGGAUCACCCAUGUGGGAGAAGGUGCGUCAACGC | 12.6 | 11.7 | – | –
5 | UUUGGGUCAGGAUAUUGUUAGUUUAGUUGUUUGUAUUAGUUCGAGAAGGGACAUGAGGAUCACCCAUGUGGUAA | 94.9 | 69.9 | – | –
6 | AAGAGAAAAGCAGGAUAUCUAUAGGCUCCUUAACAUGAGGAUCACCCAUGUAGAGAAGGGCUAAGACCGACUCUUCGGAGUUGA | 9.23 | 27.6 | – | –
7 | CUAGAGGAUUAAGGAUAUGCAGAGAGAUCAUGCGCGUCGCGCACAUGAGGAUCACCCAUGUAAGAGCAGAAGGUAACUAUGAUC | 18.3 | 16.6 | – | –
8 | GGUUGUCAAAGACAACCAUAACGAACAUGAGGAUCACCCAUGUAGGAUAUGCUACUCAAAGAGUAGCAGAAGGACAUGUGCCUU | 37.6 | 326 | – | –
9 | AAUAAACUCACAGGAUAUAGCAGCGGUCGCGUGAACUUACAGGCGACGAGGCUAGAAGGGUGACCACAUGAGGAUCACCCAUGU | – | – | 817 | 219
10 | UUGGACGUCGUAGGAUAUGUAGGAUAUUCCUACAUGAGGAUCACCCAUGUUGUCAUGGAAGAAGGACAGAAGGACGAUGUCCAU | – | – | 328 | 4.9
11 | AACCUAUUACAGAAGGCCAGCUACAUGAGGAUCACCCAUGUCGAGUCAUGGAGGAUAUGUAGUAAUUUACUCACAAAUAAGUGC | – | – | 33.6 | 5.16
12 | GAUUAACAUGAGGAUCACCCAUGUGAGGAUAUGAACUUGCCCACUUUCCCUUUAGAGUUUAGAAGGCGCAUUCU | 29.8 | 30.6 | – | –
13 | UUGUGGGAGACAGGAUAUGUACGGAAGGUCCACGUACAUGAGGAUCACCCAUGUCCAGGCUUCAGACAGAAGGGUCACCAGGUG | – | – | 595 | 45.4
14 | CUUUCGUGAGGAUAUGUGGCUUCAAUCGUGAGAUCGAGGCUACAGAAGGCACAUGAGGAUCACCCAUGUUCCUC | 37.9 | 388 | – | –
15 | AGCCUACAUGAGGAUCACCCAUGUCAGGAUAUCUCGCGACGUGUCGGGAACACGUUGCAGAGAAGGGACUCGGG | 56.4 | 69.4 | – | –
16 | AAAUACAGAGGAUAUGUACGAAUUGACAUGAGGAUCACCCAUGUGACUUCGUGCACUUUGACAGAAGGCUGGGAAU | 16.8 | 32.7 | – | –
17 | UGGUUGUGUGUUAGGAUAUGGUUUGGUGUUUCGGGCUAGAAGGGACAUGAGGAUCACCCAUGUGGCUGGCGGGU | 72.6 | 58.1 | – | –
18 | AGAUUUGUACAUGAGGAUCACCCAUGUUAAUAGGUGGUUGUCAGAAGGCAUUGAUAGAGUUUUAAUGAGGAUAUGAAUUUACAG | – | – | 1000 | 553
19 | GCAUUGAUAACAGGAUAUAUGAAUCCUACAUGAGGAUCACCCAUGUAGGUGAUCAGCCGUGAUUAGUAGAAGGGUUAUCAAUGC | – | – | 13 | 6.49
20 | UACACGGUAGGAUAUACGUAGAUGCAGGUUCGUGUGGUGCUACAUGAGGAUCACCCAUGUAGAAGGACCAACGU | 15.7 | 15.2 | – | –
21 | ACAUGAGGAUCACCCAUGUUGAAUUAGGAUAUUUGACUGCACAUGAGGUUCACCCAUGUUCUACCGAAGAAGGGAUUAAUAAUU | – | – | 120 | 118
22 | AUUUGACACGUAGGAUAUCGCUCAAAUUUAACACGAGAAGGACGAACAUGAGGAUCACCCAUGUAACAUGGUGUAGUUUAUUUG | 62.7 | 88.1 | – | –
23 | UGUGCCUCGAGAGGAUAUUACAUGAGGAUCACCCAUGUAACAGAGGUGGAAACACCUCUGAAAUGUAAGAAGGCUCGAGGCACA | 19.1 | 29.6 | – | –

Source: the EternaBench riboswitch data
